≈ marks a conversion by molar mass, not a printed value.
Assays:
Cyberlindnera jadinii = assay: Antifungal activity against Candida utilis after 24 hrs by NCCLS two fold broth microdilution method; format: functional; details: Williopsis jadinii
Procedure, shortened: (§1)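 Two-fold serial microdilution following NCCLS. A spore suspension in sterile distilled water was prepared from one-day-old cultures grown on Sabouraud agar and adjusted to a final 1–5 × 10^3 spores/mL. DMSO stocks were diluted in RPMI 1640 to eleven concentrations (0.5–512 µg/mL), inoculated and held at 35 °C for 24 h. Growth was read visually and spectrophotometrically, MIC was the lowest concentration with complete inhibition, and runs were in triplicate.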

Bacillus subtilis = assay: Antibacterial activity against Bacillus subtilis ATCC 21216 after 24 hrs by NCCLS two fold broth microdilution method; format: functional; details: ATCC 21216, 24 h
Procedure, shortened: (§2)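 Two-fold serial broth microdilution in 96-well plates following NCCLS. Compounds were dissolved in DMSO as stocks, then diluted in Mueller–Hinton broth to final concentrations of 0.5–512 µg/mL. Plates were inoculated and incubated at 37 °C for 24 h, with growth read visually and spectrophotometrically. MIC was taken as the lowest concentration giving complete growth inhibition. Run in triplicate, with a DMSO-plus-inoculum solvent control.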

Aspergillus flavus [1] = assay: Antifungal activity against Aspergillus flavus after 24 hrs by NCCLS two fold broth microdilution method; format: functional; procedure, shortened: as §1
Escherichia coli = assay: Antibacterial activity against Escherichia coli ATCC 8099 after 24 hrs by NCCLS two fold broth microdilution method; format: functional; details: ATCC 8099, 24 h
Procedure, shortened: as §2, with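 “NCCLS.” for “NCCLS. Compounds were dissolved in DMSO as stocks, then diluted in Mueller–Hinton broth to final concentrations of 0.5–512 µg/mL.”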

Staphylococcus aureus [2] = assay: Antibacterial activity against methicillin-resistant Staphylococcus aureus N315 after 24 hrs by NCCLS two fold broth microdilution method; format: functional; details: N315, 24 h
Procedure, shortened: (§3)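 Two-fold serial broth microdilution per NCCLS. Chloromycin and norfloxacin as reference drugs; DMSO with inoculum, no drug, as solvent control. Incubation 37 °C for 24 h. Growth read visually and spectrophotometrically. MIC is the lowest concentration completely inhibiting growth; triplicate.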

Salmonella typhi = assay: Antibacterial activity against Bacillus typhi after 24 hrs by NCCLS two fold broth microdilution method; format: functional, Salmonella enterica subsp. enterica serovar Typhi; details: Salmonella enterica
Procedure, shortened: as §3, with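 “NCCLS. DMSO stocks diluted in Mueller–Hinton broth to 512, 256, 128, 64, 32, 16, 8, 4, 2, 1, 0.5 µg/mL.” for “NCCLS.”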

Candida albicans = assay: Antifungal activity against Candida albicans ATCC 76615 after 24 hrs by NCCLS two fold broth microdilution method; format: functional; details: ATCC 76615, 24 h; procedure, shortened: as §1
Pseudomonas aeruginosa = assay: Antibacterial activity against Pseudomonas aeruginosa ATCC 27853 after 24 hrs by NCCLS two fold broth microdilution method; format: functional; details: ATCC 27853, 24 h
Procedure, shortened: as §2, with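 “NCCLS.” for “NCCLS. Compounds were dissolved in DMSO as stocks, then diluted in Mueller–Hinton broth to final concentrations of 0.5–512 µg/mL.”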

Bacillus = assay: Antibacterial activity against Bacillus proteus ATCC 13315 after 24 hrs by NCCLS two fold broth microdilution method; format: functional; details: ATCC 13315, 24 h; procedure, shortened: as §2
Staphylococcus aureus [3] = assay: Antibacterial activity against Staphylococcus aureus ATCC 25923 after 24 hrs by NCCLS two fold broth microdilution method; format: functional; details: ATCC 25923, 24 h; procedure, shortened: as §2
Saccharomyces cerevisiae = assay: Antifungal activity against Saccharomyces cerevisiae after 24 hrs by NCCLS two fold broth microdilution method; format: functional; procedure, shortened: as §1
Pichia norvegensis = assay: Antifungal activity against Candida mycoderma after 24 hrs by NCCLS two fold broth microdilution method; format: functional
Micrococcus luteus = assay: Antibacterial activity against Micrococcus luteus ATCC 4698 after 24 hrs by NCCLS two fold broth microdilution method; format: functional; details: NCTC 2665, 24 h; procedure, shortened: as §2
Aspergillus flavus [4] = assay: Potency index, ratio of Fluconazole MIC to compound MIC for Aspergillus flavus; format: functional

Row | SMILES | MIC (Cyberlindnera jadinii) [µg/mL] | MIC (Bacillus subtilis) [µg/mL] | MIC (Aspergillus flavus [1]) [µg/mL] | MIC (Escherichia coli) [µg/mL] | MIC (Staphylococcus aureus [2]) [µg/mL] | MIC (Salmonella typhi) [µg/mL] | MIC (Candida albicans) [µg/mL] | MIC (Pseudomonas aeruginosa) [µg/mL] | MIC (Bacillus) [µg/mL] | MIC (Staphylococcus aureus [3]) [µg/mL] | MIC (Saccharomyces cerevisiae) [µg/mL] | MIC (Pichia norvegensis) [µg/mL] | MIC (Micrococcus luteus) [µg/mL] | Ratio (Aspergillus flavus [4])
1 | CCCCCCCCCCn1c(CS(=O)(=O)c2ccc(N)cc2)nc2ccccc21 | 8 (≈ 18.7 µM) | 512 (≈ 1200 µM) | 512 (≈ 1200 µM) | 512 (≈ 1200 µM) | 512 (≈ 1200 µM) | 512 (≈ 1200 µM) | 512 (≈ 1200 µM) | 512 (≈ 1200 µM) | 512 (≈ 1200 µM) | 512 (≈ 1200 µM) | 512 (≈ 1200 µM) | 512 (≈ 1200 µM) | 512 (≈ 1200 µM) | –
2 | Nc1ccc(S(=O)(=O)Cc2nc3ccccc3n2Cc2ccccc2F)cc1 | 4 (≈ 10.1 µM) | 16 (≈ 40.5 µM) | 32 (≈ 80.9 µM) | 4 (≈ 10.1 µM) | 64 (≈ 162 µM) | 16 (≈ 40.5 µM) | 128 (≈ 324 µM) | 512 (≈ 1290 µM) | 256 (≈ 647 µM) | 64 (≈ 162 µM) | 8 (≈ 20.2 µM) | 8 (≈ 20.2 µM) | 32 (≈ 80.9 µM) | 8
3 | CC(=O)Nc1ccc(S(=O)(=O)Cc2nc3ccccc3n2Cc2ccc(Cl)c(Cl)c2)cc1 | 512 (≈ 1050 µM) | 128 (≈ 262 µM) | 16 (≈ 32.8 µM) | 256 (≈ 524 µM) | 512 (≈ 1050 µM) | 512 (≈ 1050 µM) | 64 (≈ 131 µM) | 512 (≈ 1050 µM) | 128 (≈ 262 µM) | 64 (≈ 131 µM) | 32 (≈ 65.5 µM) | 512 (≈ 1050 µM) | 256 (≈ 524 µM) | –
4 | Nc1ccc(S(=O)(=O)Cc2nc3ccccc3n2Cc2cccc(F)c2)cc1 | 512 (≈ 1290 µM) | 512 (≈ 1290 µM) | 256 (≈ 647 µM) | 128 (≈ 324 µM) | 128 (≈ 324 µM) | 512 (≈ 1290 µM) | 128 (≈ 324 µM) | 512 (≈ 1290 µM) | 256 (≈ 647 µM) | 512 (≈ 1290 µM) | 8 (≈ 20.2 µM) | 512 (≈ 1290 µM) | 512 (≈ 1290 µM) | –
5 | Nc1ccc(S(=O)(=O)Cc2nc3ccccc3n2Cc2ccc(F)cc2)cc1 | 128 (≈ 324 µM) | 512 (≈ 1290 µM) | 256 (≈ 647 µM) | 256 (≈ 647 µM) | 512 (≈ 1290 µM) | 16 (≈ 40.5 µM) | 32 (≈ 80.9 µM) | 16 (≈ 40.5 µM) | 128 (≈ 324 µM) | 16 (≈ 40.5 µM) | 32 (≈ 80.9 µM) | 512 (≈ 1290 µM) | 512 (≈ 1290 µM) | –
6 | CCCCCCCn1c(CS(=O)(=O)c2ccc(N)cc2)nc2ccccc21 | 512 (≈ 1330 µM) | 512 (≈ 1330 µM) | 512 (≈ 1330 µM) | 512 (≈ 1330 µM) | 512 (≈ 1330 µM) | 512 (≈ 1330 µM) | 512 (≈ 1330 µM) | 512 (≈ 1330 µM) | 512 (≈ 1330 µM) | 512 (≈ 1330 µM) | 64 (≈ 166 µM) | 512 (≈ 1330 µM) | 128 (≈ 332 µM) | –
7 | CCCCCCCCCCCCn1c(CS(=O)(=O)c2ccc(NC(C)=O)cc2)nc2ccccc21 | 512 (≈ 1030 µM) | 512 (≈ 1030 µM) | 512 (≈ 1030 µM) | 256 (≈ 514 µM) | 512 (≈ 1030 µM) | 512 (≈ 1030 µM) | 512 (≈ 1030 µM) | 512 (≈ 1030 µM) | 512 (≈ 1030 µM) | 512 (≈ 1030 µM) | 512 (≈ 1030 µM) | 512 (≈ 1030 µM) | 512 (≈ 1030 µM) | –
8 | CC(=O)Nc1ccc(S(=O)(=O)Cc2nc3ccccc3n2Cc2cccc(Cl)c2)cc1 | 512 (≈ 1130 µM) | 128 (≈ 282 µM) | 256 (≈ 564 µM) | 64 (≈ 141 µM) | 128 (≈ 282 µM) | 128 (≈ 282 µM) | 512 (≈ 1130 µM) | 256 (≈ 564 µM) | 128 (≈ 282 µM) | 32 (≈ 70.5 µM) | 128 (≈ 282 µM) | 256 (≈ 564 µM) | 64 (≈ 141 µM) | –
9 | CCCCCn1c(CS(=O)(=O)c2ccc(NC(C)=O)cc2)nc2ccccc21 | 32 (≈ 80.1 µM) | 64 (≈ 160 µM) | 32 (≈ 80.1 µM) | 256 (≈ 641 µM) | 128 (≈ 320 µM) | 32 (≈ 80.1 µM) | 256 (≈ 641 µM) | 4 (≈ 10 µM) | 256 (≈ 641 µM) | 32 (≈ 80.1 µM) | 64 (≈ 160 µM) | 16 (≈ 40 µM) | 32 (≈ 80.1 µM) | –
10 | CCCCCCn1c(CS(=O)(=O)c2ccc(NC(C)=O)cc2)nc2ccccc21 | 512 (≈ 1240 µM) | 128 (≈ 310 µM) | 512 (≈ 1240 µM) | 512 (≈ 1240 µM) | 512 (≈ 1240 µM) | 512 (≈ 1240 µM) | 512 (≈ 1240 µM) | 512 (≈ 1240 µM) | 256 (≈ 619 µM) | 512 (≈ 1240 µM) | 512 (≈ 1240 µM) | 512 (≈ 1240 µM) | 256 (≈ 619 µM) | –
11 | Nc1ccc(S(=O)(=O)Cc2nc3ccccc3n2Cc2ccc(Cl)cc2Cl)cc1 | 2 (≈ 4.48 µM) | 32 (≈ 71.7 µM) | 4 (≈ 8.96 µM) | 16 (≈ 35.8 µM) | 128 (≈ 287 µM) | 128 (≈ 287 µM) | 16 (≈ 35.8 µM) | 32 (≈ 71.7 µM) | 128 (≈ 287 µM) | 8 (≈ 17.9 µM) | 256 (≈ 574 µM) | 512 (≈ 1150 µM) | 64 (≈ 143 µM) | –
12 | CC(=O)Nc1ccc(S(=O)(=O)Cc2nc3ccccc3n2Cc2ccccc2Cl)cc1 | 512 (≈ 1130 µM) | 32 (≈ 70.5 µM) | 8 (≈ 17.6 µM) | 32 (≈ 70.5 µM) | 32 (≈ 70.5 µM) | 16 (≈ 35.2 µM) | 32 (≈ 70.5 µM) | 16 (≈ 35.2 µM) | 512 (≈ 1130 µM) | 32 (≈ 70.5 µM) | 512 (≈ 1130 µM) | 512 (≈ 1130 µM) | 64 (≈ 141 µM) | –
13 | CCCn1c(CS(=O)(=O)c2ccc(N)cc2)nc2ccccc21 | 64 (≈ 194 µM) | 32 (≈ 97.1 µM) | 8 (≈ 24.3 µM) | 64 (≈ 194 µM) | 128 (≈ 389 µM) | 32 (≈ 97.1 µM) | 64 (≈ 194 µM) | 256 (≈ 777 µM) | 256 (≈ 777 µM) | 256 (≈ 777 µM) | 32 (≈ 97.1 µM) | 4 (≈ 12.1 µM) | 256 (≈ 777 µM) | –
14 | Nc1ccc(S(=O)(=O)Cc2nc3ccccc3n2Cc2ccc(Cl)cc2)cc1 | 32 (≈ 77.7 µM) | 8 (≈ 19.4 µM) | 128 (≈ 311 µM) | 64 (≈ 155 µM) | 256 (≈ 621 µM) | 512 (≈ 1240 µM) | 256 (≈ 621 µM) | 256 (≈ 621 µM) | 256 (≈ 621 µM) | 256 (≈ 621 µM) | 64 (≈ 155 µM) | 16 (≈ 38.8 µM) | 8 (≈ 19.4 µM) | –
15 | CCCCCCCn1c(CS(=O)(=O)c2ccc(NC(C)=O)cc2)nc2ccccc21 | 128 (≈ 299 µM) | 256 (≈ 599 µM) | 256 (≈ 599 µM) | 64 (≈ 150 µM) | 512 (≈ 1200 µM) | 512 (≈ 1200 µM) | 512 (≈ 1200 µM) | 512 (≈ 1200 µM) | 256 (≈ 599 µM) | 8 (≈ 18.7 µM) | 512 (≈ 1200 µM) | 512 (≈ 1200 µM) | 512 (≈ 1200 µM) | –
16 | CCCCCCCCCCCCCCCCCCn1c(CS(=O)(=O)c2ccc(N)cc2)nc2ccccc21 | 512 (≈ 948 µM) | 512 (≈ 948 µM) | 512 (≈ 948 µM) | 512 (≈ 948 µM) | 512 (≈ 948 µM) | 512 (≈ 948 µM) | 512 (≈ 948 µM) | 512 (≈ 948 µM) | 512 (≈ 948 µM) | 512 (≈ 948 µM) | 64 (≈ 119 µM) | 64 (≈ 119 µM) | 256 (≈ 474 µM) | –
17 | CCCCCCCCCCn1c(CS(=O)(=O)c2ccc(NC(C)=O)cc2)nc2ccccc21 | 16 (≈ 34.1 µM) | 512 (≈ 1090 µM) | 512 (≈ 1090 µM) | 512 (≈ 1090 µM) | 512 (≈ 1090 µM) | 512 (≈ 1090 µM) | 512 (≈ 1090 µM) | 512 (≈ 1090 µM) | 512 (≈ 1090 µM) | 512 (≈ 1090 µM) | 512 (≈ 1090 µM) | 512 (≈ 1090 µM) | 512 (≈ 1090 µM) | –
